The results in this text go back to ChEMBL document CHEMBL4196238, “Synthesis and Antiviral Evaluation of Carbocyclic Nucleoside Analogs of Nucleoside Reverse Transcriptase Translocation Inhibitor MK-8591 (4'-Ethynyl-2-fluoro-2'-deoxyadenosine)” (J Med Chem, 2018).

Usually IC50 stands for the concentration needed to halve the response being measured. What is called CC50 is the concentration at which the toxic effect on the cells reaches its halfway point. Broadly, the AUC(0-inf) is the area under the concentration-time curve extrapolated to infinity. A higher AUC(0-inf) goes with more exposure. As usually defined, the clearance is the rate of elimination divided by the concentration. Read a high clearance as a high capacity for elimination. By half-life is commonly meant the time in which the quantity being followed falls by half. A lower half-life goes with rapid decline. What is called bioavailability is dose-corrected exposure relative to a reference, in per cent.

Data set [1] relates to Human immunodeficiency virus 1. The data set can be described thus: Antiviral activity against HIV1 infected in human PBMC incubated for 24 hrs in presence of 10% NHS by GFP based single cycle HIV replication assay. Format: functional, organism-based. The conditions noted are these: Human immunodeficiency virus 1, PBMC. The essentials: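 Human PBMCs infected with wild-type HIV-1 were tested in a single-cycle HIV replication assay containing 10% normal human serum (NHS), and IC50 values were determined.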

A short description of data set [2]: Cytotoxicity in human MT4 cells expressing GFP assessed as reduction in cell viability incubated for 48 hrs by cell-titer-Glo luminescent cell viability assay. Format: cell-based. In a few lines: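 CC50 values were determined in the MT4 cell line under 10% NHS conditions.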
The nature of data set [3]: AUC (0 to infinity) in Sprague-Dawley rat at 1 mg/kg, iv. Format: ADME, organism-based. Also noted: dose 1 mg/kg, time infinity, route intravenous. To be noted: in vivo. In a few lines: (§1)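 Male Sprague–Dawley rats were dosed intravenously at 1 mg/kg or orally at 2 mg/kg, and pharmacokinetic parameters were derived from plasma data for each route.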
Data set [4] in a line: AUC (0 to infinity) in Sprague-Dawley rat at 2 mg/kg, po. Format: ADME, organism-based. Also noted: dose 2 mg/kg, time infinity, route oral. The conditions noted are these: in vivo. The essentials:
as §1

Data set [5] can be described thus: Clearance in Sprague-Dawley rat at 1 mg/kg, iv. Format: ADME, organism-based. The conditions noted are these: in vivo. In a few lines: as §1
A short description of data set [6]: Half life in Sprague-Dawley rat at 1 mg/kg, iv. The conditions noted are these: in vivo. Format: ADME, organism-based. The essentials: as §1
A short description of data set [7]: Oral bioavailability in Sprague-Dawley rat at 2 mg/kg. Format: ADME, organism-based. To be noted: in vivo. In a few lines: as §1
Data set [8] is described as follows: Half life in human CD4+ CEM cells at 0.1 to 10 uM by HPLC method. Format: ADME, cell-based, CCRF-CEM.
In data set [9] the target is Human immunodeficiency virus type 1 reverse transcriptase (Human immunodeficiency virus 1, UniProt Q72547). The data set can be described thus: Inhibition of full-length wild-type HIV1 reverse transcriptase expressed in Escherichia coli BL21(DE3) pre-incubated for 30 mins before addition of template/primer substrate and measured after 90 mins.
Data set [10] in a line: AUC (0 to infinity) in Sprague-Dawley rat at 5 mg/kg, po. Also noted: dose 5 mg/kg, time infinity, route oral. Format: ADME, organism-based. The conditions noted are these: in vivo.
A short description of data set [11]: Oral bioavailability in Sprague-Dawley rat at 5 mg/kg. Format: ADME, organism-based. To be noted: in vivo.

As to `C#C[C@@]1(CO[P@@](=O)(N[C@@H](C)C(=O)OC(C)C)Oc2ccccc2)C[C@H](n2cnc3c(OCC)nc(N)nc32)C[C@H]1O`, the IC50 in data set [1] was determined as 0.382 µM. Also, the CC50 at 48 h in data set [2] is greater than 4.2 µM.
Turning to `C#C[C@]1(CO)C[C@@H](n2cnc3c(=O)[nH]c(N)nc32)C[C@@H]1O`, the IC50 in [1] was 0.024 µM. The 50% cytotoxic concentration (CC50) at 48 h in data set [2] was greater than 42 µM. Also, the AUC(0-inf) was 1.82 µM·h in [3] and 3.3 µM·h in data set [4]. This compound gave a clearance in data set [5] of 32.4 mL/min/kg. Moreover, the half-life in data set [6] is 9.8 h. Also, in data set [7], the bioavailability is 91%.
For `C#C[C@@]1(CO)C[C@H](n2cnc3c(=O)[nH]c(N)nc32)C[C@H]1O`, the IC50 in data set [1] is greater than 2.1 µM. Moreover, the CC50 at 48 h in data set [2] was greater than 42 µM.
The matching figures for `C#C[C@]1(CO[P@@](=O)(N[C@@H](C)C(=O)OC(C)C)Oc2ccccc2)C[C@@H](n2cnc3c(OCC)nc(N)nc32)C[C@@H]1O`: 0.003 µM and greater than 42 µM.
For `C#C[C@]1(COP(=O)(O)OP(=O)(O)OP(=O)(O)O)O[C@@H](n2cnc3c(N)nc(F)nc32)C[C@@H]1O`, the half-life at up to 10 µM in [8] is greater than 120 h.
Regarding `N#CC1(CO)CC(n2cnc3c(N)nc(F)nc32)CC1O` (racemic), in data set [1], the IC50 was greater than 2.1 µM. The CC50 at 48 h in data set [2] is greater than 42 µM.
On to `C#CC1(COP(=O)(O)OP(=O)(O)OP(=O)(O)O)CC(n2cc(C)c(=O)[nH]c2=O)CC1O` (racemic), for which, in data set [9], the IC50 turned out to be 0.114 µM.
As to `Cc1cn(C2CC(O)C(C#N)(CO)C2)c(=O)[nH]c1=O` (racemic), the IC50 in [1] was greater than 2.1 µM. Besides, in data set [2], the CC50 at 48 h is greater than 42 µM.
`C#CC1(COP(=O)(O)OP(=O)(O)OP(=O)(O)O)CC(n2cnc3c(N)nc(Cl)nc32)CC1O` (racemic) had an IC50 in data set [9] of 20.2 µM.
In the case of `N#CC1(CO)CC(n2cnc3c(=O)[nH]c(N)nc32)CC1O` (racemic), the IC50 in [1] is 1.15 µM. In [2], the CC50 at 48 h is greater than 42 µM.
On to `C#CC1(CO)CC(n2cnc3c(=O)[nH]c(N)nc32)CC1O` (racemic), for which the IC50 in data set [1] was 0.033 µM. The CC50 at 48 h in data set [2] was greater than 42 µM.
In data set [9], `Cc1cn(C2CC(O)C(C#N)(COP(=O)(O)OP(=O)(O)OP(=O)(O)O)C2)c(=O)[nH]c1=O` (racemic) showed a concentration for half-maximal inhibition (IC50) of 0.523 µM.
The same measure, in the same setting: to `C#CC1(COP(=O)(O)OP(=O)(O)OP(=O)(O)O)CC(n2cnc3c(N)nc(F)nc32)CC1O` (racemic) belongs 3.46 µM.
As to `C#CC1(CO)CC(n2cc(C)c(=O)[nH]c2=O)CC1O` (racemic), the IC50 in data set [1] was greater than 2.1 µM. For the same compound, the half-maximal cytotoxic concentration (CC50) at 48 h in data set [2] was greater than 42 µM.
The matching figures for `C#CC1(CO)CC(n2cnc3c(N)nc(Cl)nc32)CC1O` (racemic): 0.232 µM and greater than 42 µM.
For the compound `C#CC1(CO)CC(n2cnc3c(N)nc(F)nc32)CC1O` (racemic), the IC50 in [1] is 0.201 µM. The CC50 at 48 h in data set [2] is greater than 42 µM.
In turn, `N#CC1(COP(=O)(O)OP(=O)(O)OP(=O)(O)O)CC(n2cnc3c(=O)[nH]c(N)nc32)CC1O` (racemic) had an IC50 in data set [9] of 0.444 µM.
`C#CC1(COP(=O)(O)OP(=O)(O)OP(=O)(O)O)CC(n2cnc3c(=O)[nH]c(N)nc32)CC1O` (racemic) showed an IC50 in data set [9] of 0.324 µM.
Regarding `C#C[C@]1(CO)O[C@@H](n2cnc3c(N)nc(F)nc32)C[C@@H]1O` [ISLATRAVIR], the IC50 in data set [1] was 0.00021 µM. Moreover, in [2], the CC50 at 48 h is greater than 4.2 µM. The AUC(0-inf) in data set [3] is 0.78 µM·h; in data set [10], 5 µM·h. The compound also yielded a clearance in data set [5] of 72 mL/min/kg. The half-life in data set [6] is 0.7 h. The bioavailability in data set [11] is greater than 100%.
Consider `Nc1ccn([C@@H]2CS[C@H](COP(=O)(O)OP(=O)(O)OP(=O)(O)O)O2)c(=O)n1` [LAMIVUDINE TRIPHOSPHATE], for which inhibition in data set [9] was half-maximal at 0.015 µM (IC50).
On to `Nc1ccn([C@@H]2CS[C@H](CO)O2)c(=O)n1` [LAMIVUDINE], for which the IC50 in [1] stood at 0.171 µM. In [2], the 50% cytotoxic concentration (CC50) at 48 h was greater than 42 µM.
